According to ChEMBL document CHEMBL1129959, “Synthesis and antiproliferative and antiviral activity of carbohydrate-modified pyrrolo[2,3-d]pyridazin-7-one nucleosides” (J Med Chem, 1997):

How the values were obtained:
HFF [1] = assay: Antiviral activity was determined by the HCMV plaque assay using HFF cells; assay type: functional, cell-based; conditions: Homo sapiens
How it was run: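 HCMV Towne strain (plaque-purified isolate Po) on HFF monolayers grown in MEM with Earle's salts and 10% FBS. Inoculum held approximately 50 PFU. Compounds were dissolved in the overlay medium and plaques counted. IC50 came from linear regression of percent inhibition against log concentration. Ganciclovir was the positive control.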

KB [2] = assay: Cytotoxicity in KB cells.; assay type: functional, cell-based; conditions: Homo sapiens
How it was run: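 KB cells grown in MEM with Hank's salts and 5% FBS. Growth was measured spectrophotometrically by crystal violet staining 2 days after drug treatment, in quadruplicate wells. IC50 was taken from linear regression of percent inhibition against log concentration. 2-Acetylpyridine thiosemicarbazone was the positive control.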

KB [3] = assay: Antiviral activity was estimated by HSV-1 ELISA method.; assay type: functional, cell-based; conditions: Homo sapiens
How it was run: (§1)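 HSV-1 S-148 strain was assayed by enzyme immunoassay (ELISA) in quadruplicate wells. The reported value is the average IC50, taken from linear regression of percent inhibition against log drug concentration. Acyclovir served as the positive control, and sets were rejected if it deviated more than 1.5 standard deviations from its mean.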

L1210 [4] = assay: The in vitro cytotoxicity against L1210 cells was evaluated; assay type: functional, cell-based; conditions: Mus musculus
How it was run: (§2)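 L1210 cells were grown in static suspension in Fischer's medium with 10% heat-inactivated horse serum. Cells were counted at 0, 48 and 96 h across a range of compound concentrations. Growth rate is the ratio of control to treated population-doubling time; the 48–96 h rate was used if growth slowed. IC50 is the concentration giving 50% of control growth rate; highest concentration tested was 100 μM.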

HFF [5] = assay: Cytotoxicity in HFF cells was estimated by the visual scoring of cells not affected by virus infection in the plaque reduction assay.; conditions: Homo sapiens
KB [6] = assay: Antiviral activity was estimated by HSV-1 ELISA method (data of single experiment); assay type: functional, cell-based; conditions: Homo sapiens; how it was run: as §1
L1210 [7] = assay: cytotoxicity in L1210 cell culture(cell proliferation inhibited by 50%); assay type: functional, cell-based; conditions: Mus musculus; how it was run: as §2
KB [8] = assay: Antiviral activity was estimated by HSV-1 ELISA method; assay type: functional, cell-based; conditions: Homo sapiens; how it was run: as §1
L1210 [9] = assay: Cytotoxicity in L1210 cell culture(cell proliferation inhibited by 50%); assay type: functional, cell-based; conditions: Mus musculus; how it was run: as §2
HFF [10] = assay: Antiviral activity was estimated by the HCMV yield reduction experiments.; assay type: functional; conditions: Homo sapiens
How it was run: (§3)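 HCMV Towne strain yield reduction assay. Results are given as IC90, derived by linear regression of percent inhibition against log drug concentration. Ganciclovir was the positive control.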

HFF [11] = assay: Antiviral activity was estimated by the HCMV yield reduction experiments; assay type: functional; conditions: Homo sapiens; how it was run: as §3

| SMILES | IC50 (HFF [1]) [µM] | IC50 (KB [2]) [µM] | IC50 (KB [3]) [µM] | IC50 (L1210 [4]) [µM] | IC50 (HFF [5]) [µM] | IC50 (KB [6]) [µM] | IC50 (L1210 [7]) [µM] | IC50 (KB [8]) [µM] | IC50 (L1210 [9]) [µM] | IC90 (HFF [10]) [µM] | IC90 (HFF [11]) [µM] |
| --- | --- | --- | --- | --- | --- | --- | --- | --- | --- | --- | --- |
| Nc1nnc(O)c2c1ccn2C1CCC(CO)O1 (stereo unspecified) | > 100 | > 100 | > 100 | > 100 | > 100 | – | – | – | – | – | – |
| Nc1nnc(O)c2c1ccn2COC(CO)CO | > 100 | > 100 | – | – | > 100 | > 100 | > 100 | – | – | – | – |
| Nc1nnc(O)c2c1c(Br)cn2COC(CO)CO | > 100 | > 100 | – | – | > 100 | – | – | > 100 | > 100 | – | – |
| Nc1nnc(O)c2c1ccn2[C@@H]1O[C@H](CO)[C@@H](O)[C@H]1O | – | – | 90 | – | > 100 | – | – | – | – | – | – |
| Nc1n[nH]c(=O)c2c1c(Br)cn2[C@@H]1O[C@H](CO)[C@@H](O)[C@@H]1O | 2.7 | 15 | 20 | 18 | 32 | – | – | – | – | 6.3 | – |
| Nc1nnc(O)c2c1ccn2[C@@H]1O[C@H](CO)[C@@H](O)[C@@H]1O | > 100 | – | 90 | 100 | > 100 | – | – | – | – | – | – |
| Nc1n[nH]c(=O)c2c1c(Br)cn2[C@@H]1O[C@H](CO)[C@@H](O)[C@H]1O | 0.1 | – | 2 | – | – | – | – | – | – | 0.04 | – |
| Nc1n[nH]c(=O)c2c1ccn2[C@H]1C[C@H](O)[C@@H](CO)O1 | > 100 | > 100 | 128 | – | > 100 | – | – | – | > 100 | – | – |
| Nc1nnc(O)c2c1c(Br)cn2C1CCC(CO)O1 (stereo unspecified) | 12 | 10 | 27 | 38 | 32 | – | – | – | – | 10 | – |
| Nc1nnc(O)c2c1c(I)cn2C1O[C@H](CO)[C@@H](O)[C@H]1O (stereo partly specified) | 0.4 | – | 4.5 | 0.02 | – | – | – | – | – | 0.02 | – |
| Nc1nnc(O)c2c1c(Cl)cn2C1O[C@H](CO)[C@@H](O)[C@H]1O (stereo partly specified) | 0.2 | – | 6.8 | – | – | – | – | – | – | 0.7 | – |
| Nc1nc2c(ncn2COC(CO)CO)c(=O)[nH]1 [GANCICLOVIR] | 7.7 | – | – | – | – | 3.5 | – | – | – | – | 1.8 |
